Reference: ChEMBL document CHEMBL1144067, “Cancer chemopreventive agents (antitumor-promoters) from Ajuga decumbens” (J Nat Prod, 1999)

Tests used:
Raji [1] = test: Inhibition of 12-O-tetradecanoylphorbol-13-acetate induced EBV-early antigen activation in human Raji cells at 1000 molar ratio relative to control; type: cell-based; conditions: human gammaherpesvirus 4
Summary of the method: (§1)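 Raji cells in RPMI-1640 treated 48 h at 37 °C with n-butyric acid (4 mmol), TPA (32 pmol = 20 ng/mL) and test agent at 10, 100, 500 or 1000 mol ratio/TPA (0.32–32 nmol). EA-positive cells in smears detected by indirect immunofluorescence; induction expressed relative to TPA positive control (100%), n = 3, ±S.D.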

Raji [2] = test: Inhibition of 12-O-tetradecanoylphorbol-13-acetate induced EBV-early antigen activation in human Raji cells at 500 molar ratio relative to control; type: cell-based; conditions: human gammaherpesvirus 4; summary of the method: as §1
Raji [3] = test: Inhibition of 12-O-tetradecanoylphorbol-13-acetate induced EBV-early antigen activation in human Raji cells at 100 molar ratio relative to control; type: cell-based; conditions: human gammaherpesvirus 4; summary of the method: as §1
Raji [4] = test: Inhibition of 12-O-tetradecanoylphorbol-13-acetate induced EBV-early antigen activation in human Raji cells at 10 molar ratio relative to control; type: cell-based; conditions: human gammaherpesvirus 4; summary of the method: as §1
[5] = Cytotoxicity against human Raji cells assessed as cell viability at 1000 molar ratio after 48 hrs; type: cell-based; conditions: read-out: Activity
Summary of the method: (§2)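 Raji cells (EBV genome-carrying, Burkitt's lymphoma-derived) grown in RPMI-1640 and incubated 48 h at 37 °C with 4 mmol n-butyric acid, 32 pmol TPA (20 ng/mL) and test agent at 10–1000 mol ratio/TPA (0.32–32 nmol). Viability given as percentage of Raji cells; n = 3, ±S.D.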

[6] = Cytotoxicity against human Raji cells assessed as cell viability at 500 molar ratio after 48 hrs; type: cell-based; conditions: read-out: Activity; summary of the method: as §2
[7] = Cytotoxicity against human Raji cells assessed as cell viability at 100 molar ratio after 48 hrs; type: cell-based; conditions: read-out: Activity; summary of the method: as §2
[8] = Cytotoxicity against human Raji cells assessed as cell viability at 10 molar ratio after 48 hrs; type: cell-based; conditions: read-out: Activity; summary of the method: as §2
Mus musculus [9] = test: Inhibition of DMBA-induced/TPA-promoted carcinogenesis in mouse assessed as number of skin papillomas per mouse at 85 nmol administered twice weekly after 1 week of initiation for 10 weeks; type: functional
Summary of the method: (§3)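 Female SPF ICR mice, 6 weeks old, 15 per group, backs shaved; single topical DMBA initiation (100 μg, 390 nmol) in 0.1 mL acetone. From 1 week after, promotion with TPA 1.7 nmol twice weekly, plus 85 nmol test agent. Papilloma incidence and number per mouse monitored weekly for 20 weeks.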

Mus musculus [10] = test: Inhibition of DMBA-induced/TPA-promoted carcinogenesis in mouse assessed as number of skin papillomas per mouse at 85 nmol administered twice weekly after 1 week of initiation for 20 weeks; type: functional; summary of the method: as §3
Mus musculus [11] = test: Inhibition of DMBA-induced/TPA-promoted carcinogenesis in mouse assessed as number of mouse bearing papillomas at 85 nmol administered twice weekly after 1 week of initiation for 8 weeks; type: functional; set-up: scale not given: the % may be the effect or the level left; summary of the method: as §3
Mus musculus [12] = test: Inhibition of DMBA-induced/TPA-promoted carcinogenesis in mouse assessed as number of mouse bearing papillomas at 85 nmol administered twice weekly after 1 week of initiation for 10 weeks; type: functional; set-up: scale not given: the % may be the effect or the level left; summary of the method: as §3
Mus musculus [13] = test: Inhibition of DMBA-induced/TPA-promoted carcinogenesis in mouse assessed as number of mouse bearing papillomas at 85 nmol administered twice weekly after 1 week of initiation for 17 weeks; type: functional; set-up: scale not given: the % may be the effect or the level left; summary of the method: as §3
Mus musculus [14] = test: Toxicity in 4NQO-induced/glycerol-promoted carcinogenesis mouse model assessed change in body weight at 1.27 mg/week administered twice weekly after 5 weeks of initiation for 22 weeks; type: organism-based; conditions: in vivo
Summary of the method: (§4)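 Female ICR mice in the 4NQO (0.3 mg s.c.)-initiated, 8% glycerol drinking-water-promoted lung model, 15 per group, test agent at 0.0025% or 0.005%. Body weight recorded at end of the 22-week promotion period.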

Mus musculus [15] = test: Toxicity in 4NQO-induced/glycerol-promoted carcinogenesis mouse model assessed change in body weight at 2.54 mg/week administered twice weekly after 5 weeks of initiation for 22 weeks; type: organism-based; conditions: in vivo; summary of the method: as §4
Mus musculus [16] = test: Inhibition of 4NQO-induced/glycerol-promoted carcinogenesis in mouse assessed number of pulmonary tumors per mouse at 1.27 mg/week administered twice weekly after 5 weeks of initiation for 22 weeks; type: functional
Summary of the method: (§5)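 Female SPF ICR mice (6 weeks old), 15 per group. Initiation by single s.c. injection of 0.3 mg 4NQO in olive oil–cholesterol (20:1); promotion with 8% glycerol in drinking water ad libitum, test agent given at 0.0025% or 0.005%. Killed by cervical dislocation after 22-week promotion; pulmonary tumors counted per lobe under dissecting microscope. Student's t-test vs 4NQO + glycerol group.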

Mus musculus [17] = test: Inhibition of 4NQO-induced/glycerol-promoted carcinogenesis in mouse assessed number of mouse with pulmonary tumors at 1.27 mg/week administered twice weekly after 5 weeks of initiation for 22 weeks; type: functional; set-up: scale not given: the % may be the effect or the level left; summary of the method: as §5
Mus musculus [18] = test: Inhibition of 4NQO-induced/glycerol-promoted carcinogenesis in mouse assessed number of pulmonary tumors per mouse at 2.54 mg/week administered twice weekly after 5 weeks of initiation for 22 weeks; type: functional; summary of the method: as §5
Mus musculus [19] = test: Inhibition of 4NQO-induced/glycerol-promoted carcinogenesis in mouse assessed number of mouse with pulmonary tumors at 2.54 mg/week administered twice weekly after 5 weeks of initiation for 22 weeks; type: functional; set-up: scale not given: the % may be the effect or the level left; summary of the method: as §5

Compound	EBV-EA induction remaining (% of TPA control) (Raji [1]) [%]	EBV-EA induction remaining (% of TPA control) (Raji [2]) [%]	EBV-EA induction remaining (% of TPA control) (Raji [3]) [%]	EBV-EA activation relative to TPA control (Raji [4]) [%]	viability at 48 h, 1000 molar ratio [5] [%]	viability at 48 h, 500 molar ratio [6] [%]	viability at 48 h, 100 molar ratio [7] [%]	viability at 48 h, 10 molar ratio [8] [%]	Activity (Mus musculus [9])	Activity (Mus musculus [10])	Activity (Mus musculus [11]) [%]	Activity (Mus musculus [12]) [%]	Activity (Mus musculus [13]) [%]	Activity (Mus musculus [14])	Activity (Mus musculus [15])	Activity (Mus musculus [16])	Activity (Mus musculus [17]) [%]	Activity (Mus musculus [18])	Activity (Mus musculus [19]) [%]
C[C@@H]1C(=O)O[C@H](C)[C@H]1C[C@@H](O)[C@](C)(O)[C@H]1CC[C@@]2(O)C3=CC(=O)[C@@H]4C[C@@H](O)[C@@H](O)C[C@]4(C)[C@H]3CC[C@]12C [CYASTERONE]	0	36.2	75.2	94.6	70	> 80	> 80	> 80	2.5	7	43	60	80						
CC1(C)[C@@H](O)CC[C@]2(C)[C@H]3C(=O)C=C4[C@@H]5C[C@@](C)(C(=O)O)CC[C@]5(C)CC[C@@]4(C)[C@]3(C)CC[C@@H]12 [ENOXOLONE]									4	9									
CC(=O)O[C@@]1(C)C[C@@H](O)[C@]2(O)C=CO[C@@H](O[C@@H]3O[C@H](CO)[C@@H](O)[C@H](O)[C@H]3O)[C@@H]21	0	19.9	62.6	89.5		> 80	> 80	> 80	2	6	10	20	80	Non-toxic	Non-toxic	1.1	53.3	0.9	46.6
